Changes are numbered by the printed parent chain. “Also recorded” adds a separate entry of the source.
Key:
Scp1 [1] = biological target: T1, Scp1 (Homo sapiens, UniProt Q9GZU7); assay: Concentration-response assay of rabeprazole analogues on Scp1; assay type: biochemical
T1 sequence (Q9GZU7 77-256): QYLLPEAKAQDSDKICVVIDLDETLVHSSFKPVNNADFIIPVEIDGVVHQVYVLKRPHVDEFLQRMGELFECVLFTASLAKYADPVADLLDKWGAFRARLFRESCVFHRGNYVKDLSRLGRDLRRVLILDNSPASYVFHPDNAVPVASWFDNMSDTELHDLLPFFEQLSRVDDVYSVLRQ

Scp1 K157A mutant = biological target: T2, Scp1 K157A mutant (Homo sapiens, UniProt Q9GZU7, K157A); assay: pNPP assay, Scp1 K157A mutant; assay type: biochemical
T2 sequence (Q9GZU7 77-256 K157A): T1 sequence (Q9GZU7 77-256) with K81A
Method in brief: (§1)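 Point mutants of human Scp1 (residues 77–256; E. coli BL21(DE3), Ni-NTA purified), 50 ng each. Each was preincubated with inhibitor 10 min at RT in pH 5.5 Tris-acetate buffer with 10 mM MgCl2, 0.02% Triton X-100, 1% DMSO. pNPP near Km was added and hydrolysis ran 10–15 min at 37 °C. Reactions were quenched with 0.25 N NaOH and read at 410 nm. IC50 was fitted from concentration–response curves (0–100 µM inhibitor).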

S. pombe Fcp1 = biological target: T3, S. pombe Fcp1 (Schizosaccharomyces pombe, UniProt Q9P376); assay: pNPP assay, concentration-response on Fcp1; assay type: biochemical; settings: up to 0.1 mM rabeprazole, substrate comparable to Km
T3 sequence (Q9P376 148-641): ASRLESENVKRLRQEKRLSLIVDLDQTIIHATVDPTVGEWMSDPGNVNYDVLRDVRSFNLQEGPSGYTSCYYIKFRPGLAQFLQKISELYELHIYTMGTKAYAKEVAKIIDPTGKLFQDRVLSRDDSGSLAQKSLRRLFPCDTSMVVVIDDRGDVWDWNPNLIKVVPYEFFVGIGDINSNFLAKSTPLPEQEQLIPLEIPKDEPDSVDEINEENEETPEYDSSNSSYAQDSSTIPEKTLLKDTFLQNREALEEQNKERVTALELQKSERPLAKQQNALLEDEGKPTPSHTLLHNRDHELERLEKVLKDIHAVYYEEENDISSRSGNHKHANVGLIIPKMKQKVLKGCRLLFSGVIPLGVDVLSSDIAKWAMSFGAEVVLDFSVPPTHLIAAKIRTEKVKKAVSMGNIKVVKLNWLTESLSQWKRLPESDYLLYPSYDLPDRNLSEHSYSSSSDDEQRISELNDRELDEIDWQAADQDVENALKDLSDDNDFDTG

[2] = system: Scp1 Tyr158 to Ala mutant; assay: pNPP assay, Scp1 Tyr158 to Ala mutant; assay type: biochemical, human
Method in brief: as §1

Scp1 [3] = biological target: T1, Scp1; assay: pNPP assay of Scp1 phosphatase activity; assay type: biochemical
human Dullard = biological target: T4, human Dullard (Homo sapiens, UniProt O95476); assay: pNPP assay, concentration-response on Dullard; assay type: biochemical; settings: up to 0.1 mM rabeprazole, substrate comparable to Km
T4 sequence (O95476 46-244): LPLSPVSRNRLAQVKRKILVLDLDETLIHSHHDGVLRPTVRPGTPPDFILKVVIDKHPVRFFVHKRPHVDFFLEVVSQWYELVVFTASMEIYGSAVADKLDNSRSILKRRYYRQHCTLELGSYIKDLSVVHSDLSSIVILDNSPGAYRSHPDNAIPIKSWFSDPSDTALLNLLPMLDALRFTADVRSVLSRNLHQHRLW

Scp1 V127A mutant = biological target: T5, Scp1 V127A mutant (Homo sapiens, UniProt Q9GZU7, V127A); assay: pNPP assay, Scp1 V127A mutant; assay type: biochemical
T5 sequence (Q9GZU7 77-256 V127A): T1 sequence (Q9GZU7 77-256) with V51A
Method in brief: as §1

Scp1 [4] = biological target: T1, Scp1; assay: Malachite green assay with CTD-derived phosphorylated peptide; assay type: biochemical
Method in brief: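 Human Scp1 (residues 77–256, E. coli BL21(DE3)-expressed, Ni-NTA purified), 5 ng, acting on a 17-mer Ser5-phosphorylated CTD peptide. Reaction ran 3 min at 37 °C, was quenched with malachite green reagent, and read at 620 nm. IC50 used substrate near Km with 0–100 µM inhibitor. Km came from peptide at 0.01–0.4 mM; Ki from peptide titrations without and with inhibitor.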

[5] = biological target: T6, bacteriophage λ Ser/Thr phosphoprotein phosphatase (λPPase) (Escherichia phage lambda, UniProt P03772); assay: Inhibition of λPPase; assay type: biochemical; settings: up to 1 mM concentration (data not shown)
T6 sequence (P03772 1-221): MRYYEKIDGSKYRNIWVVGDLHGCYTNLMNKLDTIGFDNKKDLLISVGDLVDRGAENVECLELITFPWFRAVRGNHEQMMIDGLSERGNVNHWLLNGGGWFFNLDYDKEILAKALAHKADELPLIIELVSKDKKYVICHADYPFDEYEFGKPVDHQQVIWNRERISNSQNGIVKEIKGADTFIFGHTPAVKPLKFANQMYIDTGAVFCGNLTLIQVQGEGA

Scp1 L155A mutant = biological target: T7, Scp1 L155A mutant (Homo sapiens, UniProt Q9GZU7, L155A); assay: pNPP assay, Scp1 L155A mutant; assay type: biochemical
T7 sequence (Q9GZU7 77-256 L155A): T1 sequence (Q9GZU7 77-256) with L79A
Method in brief: as §1

Scp1 [6] = biological target: T1, Scp1; assay: Differential scanning fluorimetry, thermal stability of Scp1; assay type: binding; settings: 20 µM protein, 100 µM rabeprazole; 57.8 °C in absence of compound
Scp1 F106E mutant = assay: pNPP assay, Scp1 F106E mutant; assay type: biochemical, human
Method in brief: as §1

## COCCCOc1cc[n+]([O-])c(C[S+]([O-])c2nc3ccccc3[nH]2)c1C (stereo not drawn) [Rabeprazole N-oxide]
Scp1 [1]
  inhibition of Scp1: no inhibition

## COCCCOc1ccnc(CS(=O)(=O)c2nc3ccccc3[nH]2)c1C [Rabeprazole sulfone]
Scp1 [1]
  inhibition of Scp1: did not show any inhibition

## Cc1c(OCC(F)(F)F)ccnc1C[S+]([O-])c1nc2ccccc2[nH]1 (stereo not drawn) [lansoprazole]
Scp1 [1]
  inhibition of Scp1: no inhibition; also recorded: does not inhibit

## COCCCOc1ccnc(C[S+]([O-])c2nc3ccccc3[nH]2)c1C (stereo not drawn) [rabeprazole]
Scp1 K157A mutant
  change of IC50 versus wildtype Scp1: moderately increased IC50
S. pombe Fcp1
  inhibition of Fcp1: no inhibition
[2]
  loss of inhibition versus wildtype Scp1: at least 10 fold
Scp1 [3]
  IC50: 4 ± 0.7 µM
Scp1 [3]; against pNPP
  mechanism of inhibition: mixed inhibitor
Scp1 [3]; pNPP as the substrate, steady-state kinetics
  Ki′: 10 ± 2 µM
Human Dullard
  inhibition of Dullard: no inhibition
Scp1 V127A mutant
  change of IC50 versus wildtype Scp1: moderately increased IC50
Scp1 [4]
  IC50: 9 ± 3 µM
  Ki: 5 ± 1 µM
Scp1 [4]; CTD-derived phosphorylated peptide as the substrate
  mechanism of inhibition: competitive inhibitor
[5]
  inhibition of λPPase: no inhibition
Scp1 L155A mutant
  change of IC50 versus wildtype Scp1: moderately increased IC50
Scp1 [6]
  melting temperature of Scp1 in the presence of the compound: 59.1 °C
Scp1 F106E mutant
  increase of IC50 versus wildtype Scp1: at least 10 fold
